Only some compounds are listed: those with a hit (about 2.7% of all), similar ones and a draw of the others.
FGF22 binding: shifts melting point of recombinant human FGF22; recombinant FGF22 thermal shift, SYPRO orange fluorescence; percent of sucrose octasulfate shift, DMSO zero; 340,000 tested, 1.5% active; activity (Tm shift, normalised), % at 9.99 µM;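 active = mean Tm shift, scaled 0 neutral to 100 positive control, at about 1.3% or above, every replicate too, limit read from the data; inconclusive = no clear call, values can overlap the other calls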
Target sequence (Q9HCT0 whole entry, looked up): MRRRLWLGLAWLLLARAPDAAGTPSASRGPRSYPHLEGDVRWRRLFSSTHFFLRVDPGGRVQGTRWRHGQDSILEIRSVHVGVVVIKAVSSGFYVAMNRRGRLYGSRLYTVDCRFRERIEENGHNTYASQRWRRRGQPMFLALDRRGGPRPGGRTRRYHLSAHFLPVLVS
E-sel inducer: E-selectin induction on HUVECs; P16581; HUVEC E-selectin immunofluorescence imaging; normalized: neutral wells 0, TNF-alpha wells 100; activation, % at 7.58 µM; 260,000 tested, 0.37% active;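 active = mean E-selectin-positive cell signal at least 10% of the positive control, reached in at least 60% of replicates, without over 20% cell loss; inconclusive = no rule given, readout overlaps actives, possibly toxicity-flagged; inactive = the rest, including those meeting only one limit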
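Material: HUVEC primary endothelial cells; Amount: 3,000 cells per well; Dosing: single concentration; Medium: EGM-2 growth medium on 0.1% gelatin-coated wells; Read-out basis: percent E-selectin-positive cells; Signal: immunofluorescence imaging; Control set: TNF-alpha, DMSO.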
S100A4 MyoIIA: blocks human S100A4 binding to myosin IIA peptide. P26447. S100A4/TAMRA-MyoIIA peptide fluorescence polarization. inhibition, % at 10.7 µM. 360,000 tested, 0.14% active. AID 652163;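 active = mean inhibition of at least 70% across replicates, with every replicate also reaching that level; inconclusive = mean inhibition reaches 70% but some replicates fall short; inactive = mean inhibition below 70%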
Target sequence (P26447 whole entry, looked up): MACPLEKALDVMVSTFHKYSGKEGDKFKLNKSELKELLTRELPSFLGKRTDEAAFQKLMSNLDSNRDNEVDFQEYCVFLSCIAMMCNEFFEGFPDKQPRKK
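Test system: S100A4 monomer protein. Medium: HEPES buffer with Ca2+, pH 7.2. Reagent: fluorescent myosin IIA peptide, 5 nM. Compound dosing: single-point compound testing. Timing: 5 min between mix addition and reading. Benchmarks: DMSO neutral and TFP positive wells.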
HIV Env fusion: inhibitors of HIV Env-mediated cell fusion; 360,000 tested, 1.1% active; HeLa-JRFL Env/CEM21 cell fusion, luciferase; inhibition, % at 12.3 µM;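 active = mean replicate inhibition score of at least 50 and every replicate individually at or above 50; inconclusive = only one of the two criteria met; inactive = mean below 50 and not all replicates reaching 50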
F508del corr: CFTR F508del correction in bronchial cells. CFBE cells, YFP halide quenching; stimulated with forskolin plus potentiator P3; % fluorescence drop versus neutral controls. activity (quench increase), % at 7.58 µM. 350,000 tested, 0.36% active. AID 720511;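 active = mean added fluorescence quench of at least 8% versus neutral control, with both replicates also reaching 8%; inconclusive = only one of the mean or replicate conditions met; inactive = mean below 8% and not both replicates reaching 8%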;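 also: cells transiently co-express mutant CFTR-F508del with the halide-sensitive YFP; corrector assay measuring rescue of mutant channel to the surface after 24 h compound exposure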
A number is an active result; 0 = inactive; ? = inconclusive; - = no result given; [ ] = another dose, or the depositor's remark.

SMILES	FGF22 binding	E-sel inducer	S100A4 MyoIIA	HIV Env fusion	F508del corr
c1ccc2c(N3CCCCC3)ncnc2c1	-	-	-	69.9	-
C[C@@H]1CN([C@H](C)CO)C(=O)c2cc(C#CC3(O)CCCC3)cnc2O[C@H]1CN(C)Cc1cccnc1	0	0	0	0	0
OC(c1cccc(OCc2ccccc2)c1)c1nnc(-c2ccccc2)o1 (configuration not stated)	-	-	-	73.3	-
COc1ccc(S(=O)(=O)N(C)C[C@H]2Oc3ccc(NC(=O)Nc4ccc5c(c4)OCO5)cc3CC(=O)N([C@H](C)CO)C[C@H]2C)cc1	0	36	0	0	0
CSc1ncc(C(C)=O)c(C)n1	2.5	-	0	0	0
CCCOc1ccc2ccccc2c1/C=N/n1cnnc1	-	-	-	90.9	-
CCOC(=O)NC1CCc2cc(OC)c(OC)c(OC)c2-c2ccc(SC)c(=O)cc21 (configuration not stated)	0	0	0	0	0
CO[C@@H]1CN(C)C(=O)c2ccc(NC(=O)c3cc(C)on3)cc2OC[C@@H](C)N(S(=O)(=O)c2cccc(C)c2)C[C@H]1C	0	0	0	-	0
CCN(CC)c1ccc(/C=C/c2ccc3ccc(OC)cc3[n+]2CC)cc1	0	-	100	0	0
O=C(C[C@@H]1CC[C@H]2[C@@H](COC[C@@H](O)CN2C(=O)c2ccc(F)cc2)O1)NC1Cc2ccccc2C1	0	0	0	67[16.7 µM]	0
C[C@@H]1CCCCO[C@@H](CN(C)S(=O)(=O)c2ccccc2)[C@@H](C)CN([C@@H](C)CO)C(=O)c2cc(NC(=O)CCCN(C)C)ccc2O1	0	0	151	0	0
N#Cc1ccsc1NC(=O)CN1CCN(Cc2ccccc2)CC1	43	-	0	0	0
COc1ccc(Nc2nnc(-c3ccccc3)c3ccccc23)cc1C(=O)N1CCCCC1	43.0	-	0	0	0
O=C(CNS(=O)(=O)N1CCOCC1)N/N=C/c1cccnc1	44	0	0	0	0
O=C(CN(Cc1ccco1)Cc1ccco1)Nc1cc(S(=O)(=O)N2CCCCC2)ccc1Cl	0	-	0	0	9.4
COCCNC(=O)C[C@H]1CC[C@H]2[C@@H](COC[C@@H](O)CN2C(=O)c2cc(Cl)cc(Cl)c2)O1	0	0	-	0	0
Cc1ccc2nc(Cl)c(C#N)cc2c1	43.4	0	0	0	0
CC(C)OC(=O)N(C)C[C@H]1OCc2ccccc2-c2ccccc2C(=O)N([C@@H](C)CO)C[C@@H]1C	0	0	0	0	0
CC1NC(=S)N(C2CCCCC2)C1=O (configuration not stated)	43	0	0	0	0
COc1ccccc1Nc1nc2cc(C)ccc2cc1C#N	43	0	0	0	0
CO[C@@H]1CN(C)C(=O)c2cc(C#N)ccc2OC[C@H]2O[C@H](CC[C@H]2OC)CCN(C)C(=O)[C@H]1C	0	0	0	0	0
O=C(NCC1CC1)c1ccc(Nc2nc3ccc(Br)cc3[nH]2)cc1	0	0	0	0	0
C[C@H]1CCCCO[C@@H](CN(C)C(=O)NC2CCCCC2)[C@@H](C)CN([C@@H](C)CO)C(=O)c2cc(NC(=O)c3ccncc3)ccc2O1	0	0	0	0	0
COC(=O)C1=C(C)N(Cc2ccc(Cl)cc2)C(=S)NC1c1ccc(OC)cc1 (configuration not stated)	0	0	0	84.1	0
C[C@@H]1CCCCO[C@H](CN(C)C(=O)Nc2ccccc2)[C@H](C)CN([C@H](C)CO)C(=O)c2cc(NC(=O)C3CCCCC3)ccc2O1	-	0	-	0	0
SMILES	FGF22 binding	E-sel inducer	S100A4 MyoIIA	HIV Env fusion	F508del corr
C[C@@H]1CN([C@@H](C)CO)C(=O)c2cc(NC(=O)Nc3ccc(C(F)(F)F)cc3)ccc2O[C@@H]1CN(C)C(=O)NC1CCCCC1	0	0	0	-	0
CCc1nnc(NC(=O)c2nc(S(=O)(=O)Cc3cccc(C)c3)ncc2Cl)s1	0	-	0	63	0
O=C(NCc1ccccc1Cl)[C@@H]1[C@@H](CO)[C@@H]2Cn3c(cccc3=O)[C@@H]2N1C(=O)C1CCCC1	0	0	0	-	0
O=C(C[C@H]1CC[C@@H]2[C@H](COC[C@@H](O)CN2C(=O)Cc2ccccc2)O1)NC1CCCC1	-	0	90	-	0
COc1ccc2c3c([nH]c2c1)[C@H](CO)N(Cc1cc(F)ccc1F)CC31CCN(C(C)=O)CC1	0	0	-	-	0
C=CCc1ccc(OCC(O)CN2CCc3ccccc3C2)c(OC)c1 (configuration not stated)	0	0	0	0	0
COc1ccc(-c2cc(C)nc3c(-c4ccccc4)cnn23)cc1	42.9	0	0	0	0
C[C@@H]1CN([C@@H](C)CO)C(=O)c2cccc(NC(=O)Nc3ccccc3)c2O[C@H]1CN(C)Cc1ccncc1	0	0	0	-	0
NC(=S)NCc1cccnc1	43	0	0	0	0
CCOc1cc(/C=N/NC(=O)C(=O)NC2CC2)cc(Br)c1O	0	-	0	0	-
O=C(/C=C/c1ccc(S(=O)(=O)N2CCOCC2)cc1)NC(=S)Nc1ccc(Cl)cc1Cl	43.3	-	0	0	0
CCCCCCCn1ccc(O)c(CC(=O)OC)c1=O	0	0	0	0	0
O=C(CCNc1ccccc1)c1cccc([N+](=O)[O-])c1	-	-	-	0	-
COc1ccc(NC(=O)Nc2ccc3c(c2)C(=O)N([C@@H](C)CO)C[C@@H](C)[C@@H](CN(C)S(=O)(=O)c2ccc(C)cc2)O3)cc1	0	0	0	0	0
CCC(=O)Nc1ccc2c(c1)C(=O)N(C)[C@@H]1CC[C@@H](CC(=O)NCCc3ccncc3)O[C@@H]1CO2	-	0	-	0	0
Cc1noc(C)c1S(=O)(=O)N(C)C[C@@H]1Oc2ccc(NC(=O)Nc3ccc(F)cc3)cc2CC(=O)N([C@@H](C)CO)C[C@H]1C	0	0	0	0	0
C[C@H](CO)N1C[C@H](C)[C@H](CN(C)S(=O)(=O)c2ccc(F)cc2)Oc2ccc(NS(=O)(=O)c3ccccc3)cc2CC1=O	0	0	-	85.6[16.7 µM]	0
C[C@@H]1CN([C@@H](C)CO)C(=O)c2cc(NC(=O)Nc3ccc(C(F)(F)F)cc3)ccc2O[C@H]1CN(C)S(=O)(=O)c1ccccc1	0	79	0	0	0
O=C(C[C@H]1CC[C@H](NS(=O)(=O)c2ccc(F)cc2)[C@H](CO)O1)NC1CCCCC1	0	0	0	0	0
COc1ccccc1/C=C/CN1CCCC(CCC(=O)NCc2ccc(F)c(F)c2)C1 (configuration not stated)	0	-	0	63	0
COc1ccc(NC(=O)Nc2ccc3c(c2)C(=O)N([C@@H](C)CO)C[C@@H](C)[C@H](CN(C)C)OCCCC[C@@H](C)O3)cc1	-	0	-	0	0

High-throughput results as filed in PubChem BioAssay.
